Test results: publication PMC9586281 (Proceedings of the National Academy of Sciences of the …, 2022)

What was measured:
FOXP3:NFAT = settings: cited from earlier work
[1] = required plasmid transfection for cellular introduction; cited from earlier work
LZCC FOXP3 (T182-M337) = molecular target: T1, LZCC FOXP3 (T182-M337) (Homo sapiens, UniProt Q9BZS1); test: Fluorescence polarization analysis; type: binding; settings: FPA, 50 nM FITC-labeled peptide, 1× PBS pH 8, 1-15 min room temperature
T1 sequence (Q9BZS1 182-336 limits assumed): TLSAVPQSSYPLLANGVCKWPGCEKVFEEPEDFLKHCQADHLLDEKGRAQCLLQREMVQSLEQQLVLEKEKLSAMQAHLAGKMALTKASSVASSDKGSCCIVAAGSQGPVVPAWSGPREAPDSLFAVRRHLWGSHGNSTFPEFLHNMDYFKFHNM
How it was run: (§1)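 Solution-phase fluorescence polarization using recombinant truncated FOXP3 as the binding partner. Equilibrium binding constants were determined for stapled peptides and for their native unstapled peptide controls.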

ΔN FOXP3 (T182-P431) = molecular target: T2, ΔN FOXP3 (T182-P431) (Homo sapiens, UniProt Q9BZS1); test: Fluorescence polarization analysis; type: binding; settings: FPA, 50 nM FITC-labeled peptide, 1× PBS pH 8, 1-15 min room temperature
T2 sequence (Q9BZS1 182-431): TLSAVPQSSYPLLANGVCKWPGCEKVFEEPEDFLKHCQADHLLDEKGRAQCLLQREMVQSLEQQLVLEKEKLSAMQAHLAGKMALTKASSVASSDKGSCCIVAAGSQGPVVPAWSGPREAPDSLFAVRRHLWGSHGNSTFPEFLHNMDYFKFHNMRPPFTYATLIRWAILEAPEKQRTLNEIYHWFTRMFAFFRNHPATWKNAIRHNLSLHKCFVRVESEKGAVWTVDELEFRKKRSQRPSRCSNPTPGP
How it was run: as §1

[2] = test system: Treg cell-mediated suppression of Tcon cell proliferation; test: Ex vivo suppression assay; type: cell-based, mice; settings: Treg cells pretreated with peptide, 72 h coculture with Tcon cells

| KD, LZCC FOXP3 (LZCC FOXP3 (T182-M337)) | KD, ΔN FOXP3 (ΔN FOXP3 (T182-P431)) | Substance | Inhibition of FOXP3:NFAT (FOXP3:NFAT) | Cell permeability [1] | Inhibition of Treg cell-mediated suppression of target proliferation [2] |
| --- | --- | --- | --- | --- | --- |
|  |  | FOXP3 393–403: nonstructured peptide spanning a loop domain and the Wing1 region of the FKH domain of FOXP3 (KCFVRVESEKG; UniProt Q9BZS1 393-403, looked up, fragment) | partially inhibit FOXP3:NFAT | not cell permeable |  |
| no binding | no binding | FOXP3(229-259): native, unstapled peptide control of hFOXP3 residues 229-259 (RAQCLLQREMVQSLEQQLVLEKEKLSAMQAH; UniProt Q9BZS1 229-259, looked up, fragment) |  |  | no ability to prevent Treg cell–mediated suppression of Tcon cell proliferation |
